Source: ChEMBL document CHEMBL1275350, “First in class, potent, and orally bioavailable NADPH oxidase isoform 4 (Nox4) inhibitors for the treatment of idiopathic pulmonary fibrosis” (J Med Chem, 2010)

Columns and labels:
Rattus norvegicus = experiment: Hepatic blood flow in Sprague-Dawley rat at 5 mg/kg, iv; assay type: ADME, organism-based, Liver; design: dose 5 mg/kg, route intravenous; settings: in vivo
[1] = Intrinsic clearance in Sprague-Dawley rat liver microsomes assessed per mg of protein at 0.5 uM; assay type: ADME, Microsome
In short: (§1)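 Phase I stability assay in pooled liver microsomes (human: male and female; rat: male Sprague-Dawley). Microsomes at 0.5 mg/mL final in 0.1 M phosphate pH 7.4. Compound 0.5 μM final, 0.25% DMSO. Preincubated at 37 °C, reaction started with 1 mM NADPH. Sampled at 0, 5, 15, 30 and 45 min, with a 45 min minus-NADPH control. Methanol quench with internal standard, LC/MS-MS, intrinsic clearance calculated.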

NADPH oxidase 2 = NADPH oxidase 2 (Homo sapiens, UniProt P04839); experiment: Inhibition of human NOX2 overexpressed in […] cell membrane assessed as ROS production by cell free assay in presence of NADPH
In short: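 Nox2 source: membranes from human polymorphonuclear cells, sonicated and collected at the 17/40% sucrose interface. ROS read by Amplex Red/HRP in PBS after NADPH addition, with compound at 1 nM–100 μM for 20 min at 37 °C. Background taken without membranes or agonist. Ki via Cheng-Prusoff, mean of ≥3 experiments in triplicate.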

[2] = Cmax in Sprague-Dawley rat at 5 mg/kg, sc; assay type: ADME, organism-based; design: dose 5 mg/kg, route subcutaneous; settings: in vivo
[3] = AUC (infinity) in Sprague-Dawley rat at 10 mg/kg, po; assay type: ADME, organism-based; design: time infinity, dose 10 mg/kg, route oral; settings: plasma
In short: (§2)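 Parallel design with six male rats: three given 5 mg/kg iv in EDPW (10% EtOH, 10% DMA, 30% PG, 50% water), three given 10 mg/kg orally in aqueous 0.5% CMC with 0.25% Tween 20. Carotid cannula blood sampled up to 24 h. Plasma levels by LC/MS/MS (LLOQ 1.00 ng/mL). Noncompartmental analysis.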

[4] = Tmax in Sprague-Dawley rat at 5 mg/kg, sc; assay type: ADME, organism-based; design: dose 5 mg/kg, route subcutaneous; settings: in vivo
[5] = Cmax in Sprague-Dawley rat at 10 mg/kg, po; assay type: ADME, organism-based; design: dose 10 mg/kg, route oral; settings: in vivo; in short: as §2
[6] = Half life in Sprague-Dawley rat at 10 mg/kg, po; assay type: ADME, organism-based; design: dose 10 mg/kg, route oral; settings: in vivo; in short: as §2
[7] = Oral bioavailability in Sprague-Dawley rat at 10 mg/kg; assay type: ADME, organism-based; settings: in vivo
In short: (§3)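 Parallel design in male rats, three per group. Group 1: 5 mg/kg iv in EDPW (10% EtOH, 10% DMA, 30% PG, 50% water). Group 2: 10 mg/kg oral in aqueous 0.5% CMC with 0.25% Tween 20. Carotid cannula blood drawn up to 24 h. Plasma measured by LC/MS/MS (LLOQ 1.00 ng/mL), noncompartmental analysis.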

[8] = Half life in Sprague-Dawley rat at 5 mg/kg, sc; assay type: ADME, organism-based; design: dose 5 mg/kg, route subcutaneous; settings: in vivo
[9] = Bioavailability in Sprague-Dawley rat at 5 mg/kg, sc; assay type: ADME, organism-based; settings: in vivo
[10] = AUC (infinity) in Sprague-Dawley rat at 1 mg/kg, iv; assay type: ADME, organism-based; design: time infinity, dose 1 mg/kg, route intravenous; settings: plasma
[11] = Tmax in Sprague-Dawley rat at 1 mg/kg, iv; assay type: ADME, organism-based; design: dose 1 mg/kg, route intravenous; settings: in vivo
[12] = Cmax in Sprague-Dawley rat at 1 mg/kg, iv; assay type: ADME, organism-based; design: dose 1 mg/kg, route intravenous; settings: in vivo
[13] = Tmax in Sprague-Dawley rat at 10 mg/kg, po; assay type: ADME, organism-based; design: dose 10 mg/kg, route oral; settings: in vivo; in short: as §3
[14] = biological target: Xanthine dehydrogenase/oxidase (Homo sapiens, UniProt P47989); experiment: Inhibition of xanthine oxidase by in vitro enzymatic assay in presence of xanthine
In short: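 Cell-free Amplex Red read-out: xanthine oxidase incubated in PBS with Amplex Red, HRP and cofactors; ROS production started by adding xanthine. Compound at rising concentrations from 1 nM to 100 μM, 20 min at 37 °C, then read on a plate reader. Background taken without enzyme or without agonist. Ki by Cheng-Prusoff, mean of at least three experiments run in triplicate.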

[15] = AUC (infinity) in Sprague-Dawley rat at 5 mg/kg, sc; assay type: ADME, organism-based; design: time infinity, dose 5 mg/kg, route subcutaneous; settings: plasma
NADPH oxidase 4 = biological target: T1, NADPH oxidase 4 (Homo sapiens, UniProt Q9NPH5); experiment: Inhibition of human NOX4 overexpressed in T-REx-293 cell membrane assessed as ROS production by cell free assay in presence of NADPH; settings: in the assay text read “T-REx-293 cell membrane” for “human PMN cell membrane”
T1 sequence (Q9NPH5 whole entry): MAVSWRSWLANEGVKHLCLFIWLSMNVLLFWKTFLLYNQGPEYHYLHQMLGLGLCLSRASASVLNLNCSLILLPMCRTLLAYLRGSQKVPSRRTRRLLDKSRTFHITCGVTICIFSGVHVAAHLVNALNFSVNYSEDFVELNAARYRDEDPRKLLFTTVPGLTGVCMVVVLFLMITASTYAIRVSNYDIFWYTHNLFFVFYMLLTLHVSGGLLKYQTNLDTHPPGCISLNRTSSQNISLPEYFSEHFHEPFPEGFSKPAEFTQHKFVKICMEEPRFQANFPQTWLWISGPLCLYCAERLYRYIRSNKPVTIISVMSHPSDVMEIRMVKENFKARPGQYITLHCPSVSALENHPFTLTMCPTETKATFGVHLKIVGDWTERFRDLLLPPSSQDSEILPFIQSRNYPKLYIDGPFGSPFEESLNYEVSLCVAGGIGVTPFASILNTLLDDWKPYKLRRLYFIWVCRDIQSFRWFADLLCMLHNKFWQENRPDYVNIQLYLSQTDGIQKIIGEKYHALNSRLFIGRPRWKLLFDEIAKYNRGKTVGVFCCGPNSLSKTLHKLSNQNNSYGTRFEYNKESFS
In short: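 hNOX4 T-REx-293 cells induced with tetracycline (1 μg/mL, 24 h), sonicated in sucrose/NaCl/EGTA PBS buffer pH 7.4, membranes taken from a sucrose gradient. NADPH-triggered ROS measured by Amplex Red/HRP in PBS, with compound at 1 nM–100 μM, 20 min at 37 °C. Ki by Cheng-Prusoff from ≥3 triplicate experiments.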

[16] = Volume of distribution at steady state in Sprague-Dawley rat at 1 mg/kg, iv; assay type: ADME, organism-based; design: dose 1 mg/kg, route intravenous; settings: in vivo, read-out: Vdss
[17] = Clearance in Sprague-Dawley rat at 1 mg/kg, iv; assay type: ADME, organism-based; design: dose 1 mg/kg, route intravenous; settings: in vivo
[18] = Permeability across human Caco-2 cell membrane at 10 uM after 2 hrs; assay type: ADME, cell-based
In short: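 Caco-2 monolayers grown 20 days in DMEM, used when TEER >800 Ω·cm2. Dosed at 10 μM final in HBSS pH 6.5 with 1% DMSO, apical-to-basolateral and basolateral-to-apical. Incubated 2 h at 37 °C, both compartments sampled, LC-MS/MS with five-point calibration. Papp = (dQ/dt)/(C0A).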

[19] = Half life in Sprague-Dawley rat at 1 mg/kg, iv; assay type: ADME, organism-based; design: dose 1 mg/kg, route intravenous; settings: in vivo
Cytochrome P450 2C19 = Cytochrome P450 2C19 (Homo sapiens, UniProt P33261); experiment: Inhibition of human CYP2C19; assay type: ADME
In short: (§4)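 Recombinant human CYP isoforms with isoform-specific probe substrates and NADPH. Compound at 0.1–25 μM, final DMSO 0.3%. Metabolites measured by mass spectrometry, except CYP1A2, which used a fluorescent metabolite. IC50 derived from the decrease in metabolite formation compared with vehicle control.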

Cytochrome P450 2C8 = Cytochrome P450 2C8 (Homo sapiens, UniProt P10632); experiment: Inhibition of human CYP2C8; assay type: ADME; in short: as §4
[20] = Intrinsic clearance in human liver microsomes assessed as per mg of protein at 0.5 uM; assay type: ADME, Microsome; in short: as §1
Cytochrome P450 3A4 = Cytochrome P450 3A4 (Homo sapiens, UniProt P08684); experiment: Inhibition of human CYP3A4; assay type: ADME; in short: as §4
Cytochrome P450 2C9 = Cytochrome P450 2C9 (Homo sapiens, UniProt P11712); experiment: Inhibition of human CYP2C9; assay type: ADME; in short: as §4
[21] = Cmax in Sprague-Dawley rat at 5 mg/kg, iv; assay type: ADME, organism-based; design: dose 5 mg/kg, route intravenous; settings: in vivo; in short: as §2
[22] = Clearance in Sprague-Dawley rat at 5 mg/kg, iv; assay type: ADME, organism-based; design: dose 5 mg/kg, route intravenous; settings: in vivo; in short: as §2
[23] = AUC (infinity) in Sprague-Dawley rat at 5 mg/kg, iv; assay type: ADME, organism-based; design: time infinity, dose 5 mg/kg, route intravenous; settings: plasma; in short: as §2
[24] = Half life in Sprague-Dawley rat at 5 mg/kg, iv; assay type: ADME, organism-based; design: dose 5 mg/kg, route intravenous; settings: in vivo; in short: as §2
[25] = Volume of distribution at steady state in Sprague-Dawley rat at 5 mg/kg, iv; assay type: ADME, organism-based; design: dose 5 mg/kg, route intravenous; settings: in vivo, read-out: Vdss; in short: as §3
[26] = Clearance in Sprague-Dawley rat at 10 mg/kg, po; assay type: ADME, organism-based; design: dose 10 mg/kg, route oral; settings: in vivo; in short: as §2

Cytochrome P450 2C9, sequence (P11712 whole entry): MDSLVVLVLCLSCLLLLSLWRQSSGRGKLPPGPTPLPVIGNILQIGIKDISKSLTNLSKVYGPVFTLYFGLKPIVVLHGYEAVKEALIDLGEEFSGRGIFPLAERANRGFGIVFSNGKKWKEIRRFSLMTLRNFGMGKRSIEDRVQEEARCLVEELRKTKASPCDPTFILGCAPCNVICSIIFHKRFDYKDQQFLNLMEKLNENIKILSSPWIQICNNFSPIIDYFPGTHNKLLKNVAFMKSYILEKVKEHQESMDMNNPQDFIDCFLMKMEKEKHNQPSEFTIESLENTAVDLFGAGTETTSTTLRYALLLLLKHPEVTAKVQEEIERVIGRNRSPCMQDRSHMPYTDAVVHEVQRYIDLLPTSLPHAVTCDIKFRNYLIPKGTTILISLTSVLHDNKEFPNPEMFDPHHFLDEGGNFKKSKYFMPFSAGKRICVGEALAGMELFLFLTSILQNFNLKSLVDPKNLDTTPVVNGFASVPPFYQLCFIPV
Cytochrome P450 2C19, sequence (P33261 whole entry, canonical isoform): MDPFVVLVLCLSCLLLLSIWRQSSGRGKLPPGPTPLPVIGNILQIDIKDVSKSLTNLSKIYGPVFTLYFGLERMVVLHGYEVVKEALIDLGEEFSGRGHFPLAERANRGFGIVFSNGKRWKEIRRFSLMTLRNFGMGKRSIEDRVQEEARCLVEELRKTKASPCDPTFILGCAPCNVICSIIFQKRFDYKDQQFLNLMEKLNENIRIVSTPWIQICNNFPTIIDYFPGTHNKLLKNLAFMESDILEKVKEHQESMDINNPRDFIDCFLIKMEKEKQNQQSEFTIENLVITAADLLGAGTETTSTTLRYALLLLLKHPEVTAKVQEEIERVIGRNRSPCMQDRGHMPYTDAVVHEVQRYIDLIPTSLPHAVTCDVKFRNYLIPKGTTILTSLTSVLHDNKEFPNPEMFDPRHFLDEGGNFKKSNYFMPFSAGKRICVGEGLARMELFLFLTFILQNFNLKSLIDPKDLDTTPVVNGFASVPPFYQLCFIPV
Cytochrome P450 3A4, sequence (P08684 whole entry): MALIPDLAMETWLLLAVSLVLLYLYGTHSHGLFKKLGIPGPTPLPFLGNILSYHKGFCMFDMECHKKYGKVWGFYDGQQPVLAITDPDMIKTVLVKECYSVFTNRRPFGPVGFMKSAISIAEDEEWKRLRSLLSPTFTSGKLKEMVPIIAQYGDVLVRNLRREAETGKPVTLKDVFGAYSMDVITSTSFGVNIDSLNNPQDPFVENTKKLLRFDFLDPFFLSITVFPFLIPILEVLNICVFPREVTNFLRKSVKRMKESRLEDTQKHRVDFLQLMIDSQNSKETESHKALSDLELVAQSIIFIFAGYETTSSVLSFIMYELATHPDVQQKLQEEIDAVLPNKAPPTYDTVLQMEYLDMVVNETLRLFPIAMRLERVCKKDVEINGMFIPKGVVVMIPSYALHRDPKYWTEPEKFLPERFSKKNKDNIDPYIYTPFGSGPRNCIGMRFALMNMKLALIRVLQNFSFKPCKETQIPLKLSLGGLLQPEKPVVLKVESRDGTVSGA
Xanthine dehydrogenase/oxidase, sequence (P47989 whole entry): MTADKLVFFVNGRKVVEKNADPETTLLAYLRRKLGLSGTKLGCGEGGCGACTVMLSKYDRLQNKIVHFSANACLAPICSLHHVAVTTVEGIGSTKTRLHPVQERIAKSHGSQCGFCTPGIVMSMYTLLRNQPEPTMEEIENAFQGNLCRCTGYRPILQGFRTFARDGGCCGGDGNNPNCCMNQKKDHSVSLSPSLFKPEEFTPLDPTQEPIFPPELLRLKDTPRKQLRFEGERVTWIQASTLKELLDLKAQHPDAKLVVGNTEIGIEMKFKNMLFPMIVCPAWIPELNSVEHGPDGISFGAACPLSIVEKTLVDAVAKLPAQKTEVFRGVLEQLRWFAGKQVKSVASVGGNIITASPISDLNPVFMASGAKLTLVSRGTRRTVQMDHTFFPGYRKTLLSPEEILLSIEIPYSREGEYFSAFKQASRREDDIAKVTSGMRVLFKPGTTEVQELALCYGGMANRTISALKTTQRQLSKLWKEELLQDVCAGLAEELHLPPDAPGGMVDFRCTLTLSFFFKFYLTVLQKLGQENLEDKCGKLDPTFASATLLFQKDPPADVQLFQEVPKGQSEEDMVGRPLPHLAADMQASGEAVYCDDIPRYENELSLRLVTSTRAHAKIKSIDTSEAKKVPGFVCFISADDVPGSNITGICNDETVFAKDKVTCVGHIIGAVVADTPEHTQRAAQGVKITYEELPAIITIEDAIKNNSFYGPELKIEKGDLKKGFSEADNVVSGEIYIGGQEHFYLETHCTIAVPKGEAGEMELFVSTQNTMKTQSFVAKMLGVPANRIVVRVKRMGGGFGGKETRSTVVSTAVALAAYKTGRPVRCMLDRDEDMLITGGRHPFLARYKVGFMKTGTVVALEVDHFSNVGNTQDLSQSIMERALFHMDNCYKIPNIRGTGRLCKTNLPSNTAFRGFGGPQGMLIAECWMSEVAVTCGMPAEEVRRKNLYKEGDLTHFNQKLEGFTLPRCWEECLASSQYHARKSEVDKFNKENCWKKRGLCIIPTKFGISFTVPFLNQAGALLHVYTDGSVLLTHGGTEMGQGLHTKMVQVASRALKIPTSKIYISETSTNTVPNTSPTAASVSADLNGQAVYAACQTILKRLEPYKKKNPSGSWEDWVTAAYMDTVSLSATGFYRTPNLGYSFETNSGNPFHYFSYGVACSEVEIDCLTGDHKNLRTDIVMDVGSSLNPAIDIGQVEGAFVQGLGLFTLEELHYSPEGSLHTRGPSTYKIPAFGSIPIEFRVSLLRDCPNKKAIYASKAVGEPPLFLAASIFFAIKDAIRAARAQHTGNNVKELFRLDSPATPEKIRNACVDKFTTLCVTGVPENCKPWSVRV
NADPH oxidase 2, sequence (P04839 whole entry): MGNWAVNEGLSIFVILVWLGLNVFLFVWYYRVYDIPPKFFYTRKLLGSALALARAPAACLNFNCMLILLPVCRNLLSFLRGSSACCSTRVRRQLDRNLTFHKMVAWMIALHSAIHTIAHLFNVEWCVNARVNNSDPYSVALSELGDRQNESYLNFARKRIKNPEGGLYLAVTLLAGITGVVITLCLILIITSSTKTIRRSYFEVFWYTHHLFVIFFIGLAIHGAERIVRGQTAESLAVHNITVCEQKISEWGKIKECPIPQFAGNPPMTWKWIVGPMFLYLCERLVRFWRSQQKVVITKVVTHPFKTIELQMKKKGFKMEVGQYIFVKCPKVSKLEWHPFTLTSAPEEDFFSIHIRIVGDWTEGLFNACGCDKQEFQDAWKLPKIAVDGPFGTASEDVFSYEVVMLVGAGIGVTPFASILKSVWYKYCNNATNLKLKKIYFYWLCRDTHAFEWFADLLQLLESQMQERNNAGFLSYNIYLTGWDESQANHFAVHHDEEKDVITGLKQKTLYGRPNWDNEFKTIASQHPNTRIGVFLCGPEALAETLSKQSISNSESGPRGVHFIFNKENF
Cytochrome P450 2C8, sequence (P10632 whole entry): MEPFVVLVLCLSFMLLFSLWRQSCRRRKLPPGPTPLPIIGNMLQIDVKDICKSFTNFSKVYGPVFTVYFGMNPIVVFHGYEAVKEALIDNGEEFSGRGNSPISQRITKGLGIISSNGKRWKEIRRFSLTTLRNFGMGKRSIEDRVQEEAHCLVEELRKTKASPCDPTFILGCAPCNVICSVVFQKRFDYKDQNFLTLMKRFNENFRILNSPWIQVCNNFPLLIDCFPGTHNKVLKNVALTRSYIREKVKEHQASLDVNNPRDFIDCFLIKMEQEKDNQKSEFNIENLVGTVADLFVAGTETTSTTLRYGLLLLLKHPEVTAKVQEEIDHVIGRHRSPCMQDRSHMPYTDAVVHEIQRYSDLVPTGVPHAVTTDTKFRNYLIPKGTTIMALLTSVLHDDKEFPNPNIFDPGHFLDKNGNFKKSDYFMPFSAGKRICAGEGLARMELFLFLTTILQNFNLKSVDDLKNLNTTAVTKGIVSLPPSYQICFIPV

Compound	microsomal CLint at 0.5 µM [1] [µL/min/mg]	AUC(0-inf) [3] [ng·h/mL]	Cmax [5] [ng/mL]	half-life [6] [min]	bioavailability [7] [%]	Tmax [13] [min]	Ki (NADPH oxidase 4) [nM]	Papp at 2 h, 10 µM [18] [×10⁻⁶ cm/s]	IC50 (Cytochrome P450 2C19) [nM]	microsomal CLint at 0.5 µM [20] [µL/min/mg]	IC50 (Cytochrome P450 2C9) [nM]	further results
Cc1c2c(=O)n(-c3ccccc3)[nH]c2cc(=O)n1Cc1cccnc1	97.1	417	575	72	22	15	373	79.2	–	–	–	QH (Rattus norvegicus): 55 mL/min/kg; Ki (NADPH oxidase 2): 4720 nM; Cmax [2]: 678 ng/mL; Tmax [4]: 30 min; half-life [8]: 42 min; bioavailability [9]: 87%; AUC(0-inf) [10]: 196 ng·h/mL; Tmax [11]: 4.8 min; Cmax [12]: 271 ng/mL; Ki [14]: > 30000 nM; AUC(0-inf) [15]: 815 ng·h/mL; Vd [16]: 2.36 L/kg; clearance [17]: 85.2 mL/min/kg; half-life [19]: 24 min
CN(Cc1c2c(=O)n(-c3ccccc3Cl)[nH]c2cc(=O)n1Cc1ccncc1)c1ccccc1	78	–	–	–	–	–	151	4.6	6500	76.3	4100	IC50 (Cytochrome P450 2C8): 3600 nM; IC50 (Cytochrome P450 3A4): 1100 nM
O=c1c2c(COCc3ccccc3)n(Cc3cnccn3)c(=O)cc2[nH]n1-c1ccccc1Cl	49.5	8930	6080	143	29	15	95	78.6	–	32.4	–	Cmax [21]: 36800 ng/mL; clearance [22]: 5.5 mL/min/kg; AUC(0-inf) [23]: 15400 ng·h/mL; half-life [24]: 188 min; Vd [25]: 0.35 L/kg; CL/F [26]: 20 mL/min/kg
COCCCn1c(CN(C)Cc2ccccc2)c2c(=O)n(-c3ccc(F)cc3Cl)[nH]c2cc1=O	248	–	–	–	–	–	165	39.9	13000	96.4	900	–
